Assay results collected from several papers.
Target: Receptor-interacting serine/threonine-protein kinase 4 (RIPK4, Homo sapiens, UniProt P57078)
One construct used (P57078 1-832): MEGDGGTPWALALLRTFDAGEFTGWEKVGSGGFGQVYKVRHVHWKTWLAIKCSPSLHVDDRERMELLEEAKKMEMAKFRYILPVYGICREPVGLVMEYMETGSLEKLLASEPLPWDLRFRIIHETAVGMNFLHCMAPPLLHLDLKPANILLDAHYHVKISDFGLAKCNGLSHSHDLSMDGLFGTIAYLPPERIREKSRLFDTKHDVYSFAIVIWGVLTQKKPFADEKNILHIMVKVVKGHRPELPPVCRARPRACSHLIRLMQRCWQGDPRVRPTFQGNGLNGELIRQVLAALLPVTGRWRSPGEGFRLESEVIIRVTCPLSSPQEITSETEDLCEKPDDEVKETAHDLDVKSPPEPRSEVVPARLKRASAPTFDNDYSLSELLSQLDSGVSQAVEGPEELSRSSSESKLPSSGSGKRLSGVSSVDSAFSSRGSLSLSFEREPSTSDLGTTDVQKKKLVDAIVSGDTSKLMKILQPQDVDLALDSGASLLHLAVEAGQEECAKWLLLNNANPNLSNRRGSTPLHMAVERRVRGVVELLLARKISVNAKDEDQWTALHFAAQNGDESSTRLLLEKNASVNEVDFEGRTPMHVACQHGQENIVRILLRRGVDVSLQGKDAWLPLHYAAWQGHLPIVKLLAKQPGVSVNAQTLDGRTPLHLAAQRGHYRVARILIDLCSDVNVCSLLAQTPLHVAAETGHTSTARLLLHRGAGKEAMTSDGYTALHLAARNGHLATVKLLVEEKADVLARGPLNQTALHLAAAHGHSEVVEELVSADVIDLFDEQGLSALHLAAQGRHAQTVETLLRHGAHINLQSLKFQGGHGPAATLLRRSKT

SMILES	read-out	method	tested at	remaining binding [%]
COc1ncc2cc3ccccc3nc2c1C#N	cell-free assay	competition with immobilised ligand	5 µM	100
N[C@H]1CCN(c2nccc(-c3cnn4ncccc34)n2)C1	binding		1 µM	100
O=C(c1ccc(Nc2ncc(Cl)c(-c3cc4ccccc4s3)n2)cc1)N1CCC(N2CCCC2)CC1	binding	competition with immobilised ligand	1 µM	41
CNC(=O)[C@@H]1CC[C@@H](n2c(-c3ccc4cnccc4c3)nc3ccc(C(=O)NCc4cccc(C(N)=O)c4)cc32)C1	binding	competition with immobilised ligand	1 µM	65
CN(C)c1nccc(-c2cnc3ncccn23)n1	binding		1 µM	71
c1cncc(-c2cccc(Nc3nccc(NC4CCCCC4)n3)c2)c1	binding	competition with immobilised ligand	10 µM	53
C[C@H]1CCN(c2nccc(-c3cnn4ncccc34)n2)C1	binding		1 µM	81
CS(=O)(=O)N1CCCC(NC(=O)[C@H](CCC2CCCCC2)NC(=O)c2ccc(CNC(=O)c3cnc4ccccn34)cc2)C1 (stereo partly drawn)	cell-free assay	competition with immobilised ligand	0.1 µM	92
O=C(Nc1c[nH]nc1C(=O)NC1CCNCC1)c1cc(F)cc(F)c1	binding	competition with immobilised ligand	1 µM	100
COc1cnc(Nc2cccc(S(N)(=O)=O)c2)nc1N1CCN(c2ccccc2)C(=O)C1	binding	competition with immobilised ligand	1 µM	86
c1cnn2ncc(-c3ccnc(N4CCC45COC5)n3)c2c1	binding		1 µM	52
CC(=O)c1c(NS(C)(=O)=O)c2cc(-c3ccc(Cl)cc3)c(-c3ccc(Cl)cc3Cl)nc2n(C)c1=O	cell-free assay	competition with immobilised ligand	1 µM	61
CC1CCCN1c1nccc(-c2cnn3ncccc23)n1 (stereo not drawn)	binding		1 µM	98
N#CC1(c2ccccn2)CCN(Cc2cc(C(=O)N3CCCC3)c(=O)n3ccccc23)CC1	cell-free assay	competition with immobilised ligand	1 µM	100
FC(F)(F)Oc1cccc(-c2cnc3ccc(-c4ccncc4)nn23)c1	binding	competition with immobilised ligand	5 µM	69
O=C(NCCCC1CCCCC1)c1ccc(CNC(=O)c2cnn(-c3ccccc3)c2C(F)(F)F)cc1	cell-free assay	competition with immobilised ligand	0.1 µM	58
O=C(c1ccc(Nc2nccc(-c3cc4ccccc4s3)n2)cc1)N1CCC(N2CCCC2)CC1	binding	competition with immobilised ligand	1 µM	30
CN(c1ccnc(CNc2nc(Nc3ccc4c(c3)CC(=O)N4)ncc2C(F)(F)F)n1)S(C)(=O)=O	cell-free assay	competition with immobilised ligand	1 µM	6
CN(C)c1nccc(-c2cnn3ncccc23)n1	binding		1 µM	97
Cc1cnc(Nc2ccc(C(=O)N3CCC(N4CCCC4)CC3)cc2)nc1-c1cc2ccccc2s1	binding	competition with immobilised ligand	1 µM	28
Cc1c(NC(=O)c2cc(C(N)=O)nc3cc(F)ccc23)c(C(F)(F)F)nn1Cc1ccc(C#N)cc1	cell-free assay	competition with immobilised ligand	1 µM	92
